Where no end group is shown, it is not given here.
Experiments:
Grb2 SH3C [1] = conditions: read-out: Kd towards Grb2 SH3C; cited from earlier work
Grb2 SH3C domain = Grb2 SH3C domain (Homo sapiens, UniProt P62993); assay: Surface plasmon resonance; assay type: binding; conditions: for SPR classification (binder / non-binder) / SPR observed binding behavior (stoichiometry): 50 and 100 µM compound; for SPR classification (binder / non-binder): cut-off 5 RU at 100 µM (KD ≤ 1 mM); for SPR binding behavior above concentrations of 200 µM: compound > 200 µM; for SPR observed binding behavior (stoichiometry): maximum theoretical response 56 RU for 1:1 binding
How it was run: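 Untagged human Grb2 SH3C amine-coupled (EDC/NHS; 100 µM, pH 4.0 acetate) to a CM5 chip at 1500 RU. Compound in HBS-N (10 mM Hepes pH 7.4, 150 mM NaCl) with 5.0% DMSO and 0.01% Tween 20, injected 120 s at 40 µL/min, 25 °C. Double referenced against protein-free cell and buffer blank. DMSO-only and Gab2b peptide (24 µM) controls were run.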

[2] = biological target: Grb2 SH3C – Gab2b peptide interaction (Homo sapiens, UniProt P62993); assay: Biochemical competition assay; assay type: binding; conditions: for Hill slope of inhibition curve: concentration-response; for competition assay result in words: compound 5 mM
How it was run: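 Then 30 min with streptavidin-sepharose beads carrying biotinylated Gab2b peptide; washed with PBS-T. Bound protein read by SDS-PAGE, Coomassie and densitometry, normalised to no-inhibitor control (100%). Sigmoidal inhibition fit by nonlinear regression.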

Grb2 SH3C [3] = biological target: Grb2 SH3C (Homo sapiens, UniProt P62993); assay: Isothermal titration calorimetry; assay type: binding; conditions: 1 mM compound titrated into 20 µM Grb2 SH3C, 25 °C
How it was run: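 Purified Grb2 SH3C (20 µM) in 50 mM Hepes pH 7.5, 50 mM NaCl, 0.5% DMSO, clarified and degassed, 25 °C. Compound (1 mM, same buffer) injected once at 4 µL, then 18 × 15 µL. Heat peaks integrated per mole of compound and plotted against compound:protein molar ratio.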

[4] = Solubility / precipitation observed while handling in the competition assay; assay type: physicochemical

Grb2 SH3C – Gab2b peptide interaction, sequence (P62993 156-215 limits assumed): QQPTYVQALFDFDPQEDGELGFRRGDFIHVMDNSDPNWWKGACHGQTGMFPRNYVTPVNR
Grb2 SH3C domain, sequence (P62993 156-215 limits assumed): as above
Grb2 SH3C (Homo sapiens, UniProt P62993), sequence (P62993 156-215 limits assumed): as above

Compound	SPR classification (binder / non-binder) (Grb2 SH3C domain)	SPR observed binding behavior (stoichiometry) (Grb2 SH3C domain)	competition assay result in words [2]	further results
15-mer Gab2 peptide: positive control Gab2b peptide; sequence: IQPPPVNRNLKPDRK-amide (IQPPPVNRNLKPDRK-NH2)	–	–	–	Kd (Grb2 SH3C [1]): 3.2 µM
CC1(C)N=C(N)N=C(N)N1c1cccc(OCc2cccc(N)c2)c1.Cl [compound 1]	binders	–	–	–
CC1(C)N=C(N)N=C(N)N1c1cccc(CCCCc2cccc(N)c2)c1.Cl [compound 3, 1-(3-(4-(3-Aminophenyl)butyl)phenyl)-6,6-dime thyl-1,6-dihydro-1,3,5-triazine-2,4-diamine•HCl]	binders	–	–	Hill slope of inhibition curve [2]: −3.1; ITC response (Grb2 SH3C [3]): no measurable response above background; SPR binding behavior above concentrations of 200 µM (Grb2 SH3C domain): superstoichiometric binding
CC1(C)N=C(N)N=C(N)N1c1cccc(/C=C/C=C/c2cccc([N+](=O)[O-])c2)c1.Cl [compound 5, 6,6-Dimethyl-1-(3-((1E,3E)-4-(3-nitrophenyl)buta-1,3-dien-1-yl)phenyl)-1,6-dihydro-1,3,5-triazine-2,4-diamine•HCl]	binders	superstoichiometric	–	Hill slope of inhibition curve [2]: −5.0; fold increase in affinity relative to compound 3 ([2]; ratio of apparent IC50 values): 18 fold; ITC response (Grb2 SH3C [3]): significant reaction heats; SPR binding behavior above concentrations of 200 µM (Grb2 SH3C domain): superstoichiometric binding
CC1(C)N=C(N)N=C(N)N1c1cccc(OCCOc2cccc(N)c2)c1.Cl [compound 9]	binders	superstoichiometric	no activity	–
CC1(C)N=C(N)N=C(N)N1c1cc(C(F)(F)F)cc(C(F)(F)F)c1.Cl [compound 11]	no activity	–	no activity	–
CC1(C)N=C(N)N=C(N)N1c1cccc(OCC#N)c1.Cl [compound 41]	binders	–	–	inhibition in concentration-response experiment ([2]; dose range up to 20 mM, data not shown): unquantifiably weak inhibition; SPR binding behavior above concentrations of 200 µM (Grb2 SH3C domain): superstoichiometric binding
CC(=O)c1ccc(/N=N/c2c(N)nc(N)nc2N)cc1 [compound 46]	binders	–	–	aqueous solubility [4]: poor aqueous solubility
Br.CC1(C)N=C(N)N=C(N)N1c1cccc(CO)c1 [compound 47]	no activity	–	no activity	–
Cl.Cl.NC1CCC(NC2CCC(N)CC2)CC1 (centres unmarked) [compound 147]	binders	superstoichiometric	–	SPR dissociation (Grb2 SH3C domain): long dissociation time; SPR response relative to the maximum theoretical response (Grb2 SH3C domain): over 10 times; SPR response level (Grb2 SH3C domain; maximum theoretical response 56 RU): ~600 RU
Cc1ccc(O)c(C2CC(=O)NC(N)=N2)c1 (centres unmarked) [compound 156]	binders	–	–	SPR sensorgram quality (Grb2 SH3C domain): poor sensorgram shape
Cc1ccc(C(/C=C/c2ccccc2)=N/NC(=N)N)cc1.Cl [compound 164]	binders	superstoichiometric	nearly complete inhibition	precipitation during the assay ([4]; competition assay buffer, compound 5 mM): precipitated during the assay

Source: PMC3594550 (Bioorganic & medicinal chemistry, 2012)
